Only some compounds are listed: those with a hit (about 2.7% of all), similar ones and a draw of the others.
NR2E3 ag-1 = inhibitors of NR2E3-RetCOR corepressor binding, primary screen, NR2E3 agonist project, biochemical, TR-FRET, GST-NR2E3, biotin-RetCOR; 1536-well; inhibition of corepressor binding, % at 4.78 µM; 320,000 compounds, 0.12% hits;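 active = percent inhibition above the cutoff of mean plus 3 SD of all tested compounds, set per screening campaign, cut at about 20% in these data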;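 also: 0% = DMSO wells and 100% = biotin wells as full block of FRET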
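Test system – NR2E3–RetCOR corepressor complex · Quantity – NR2E3 fusion 1.35 nM · Buffer or medium – Tris pH 7.5 · Incubation – Compound–protein incubation for 5 h at 4 °C · Technique – TR-FRET, Eu(K)-anti-GST donor, streptavidin-D2 acceptor, ex 340, em 617/671 nm · Evaluation – percent inhibition of 671/617 nm emission ratio versus biotin and DMSO controls · Plate – 1536-well format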
NR1D1 modulator = modulators of Rev-erb alpha DNA binding, primary screen, biochemical, FITC-DNA, fluorescence polarization, uHTS; Nuclear receptor subfamily 1 group D member 1 (Homo sapiens), P20393; Rev-erbα–FITC-DNA binding, 90 min; activity, % at 10 µM; 370,000 compounds, 0.79% hits; AID 1259318, 2017;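 active = activity above about 14%, limit read from the data; passing the limit was not always enough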;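 also: 0% = DMSO wells with 35 nM protein and 100% = DMSO wells with 750 nM protein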
MC4R ag barr = MC4R agonists recruiting beta-arrestin, primary screen, cell-based, luminescence, agonist arm of biased-ligand search; Melanocortin receptor 4 (Homo sapiens), P32245; U2OS MC4R beta-arrestin complementation; percent of melanotan II response, DMSO zero; activation, % at 8.9 µM; 360,000 compounds, 0.98% hits; AID 540308, 2011;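 active = activation above a per-plate cutoff, the mean activation of sample wells on that plate plus 3 SD, cut at about 8% in these data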
PG9 Ab binder = binders of HIV-1 gp120 antibody PG9, primary screen, biochemical, TR-FRET. TR-FRET gp120-PG9 antibody binding. inhibition, % at 6.7 µM. AID 624416, 2012. 360,000 compounds, 0.43% hits; in the data active = inhibition above about 8.5%
NR2E3 ag-2 = NR2E3 agonists in two-hybrid cells, primary screen, cell-based, luminescence, CHO-S, Gal4-NCOR/VP16-NR2E3 | Photoreceptor-specific nuclear receptor (Homo sapiens), Q9Y5X4 | 360,000 compounds, 0.35% hits | AID 602229, 2012 | inhibition of corepressor binding, % at 3.98 µM | luciferase;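 active = inhibition above the mean of all tested compounds plus 3 SD, cut at about 70% in these data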;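 also: 0% = DMSO with NR2E3 transfected cells and 100% = cells lacking NR2E3 construct; higher means lower luciferase signal from less NR2E3 corepressor binding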
MC4R antag cAMP = MC4R antagonists of cAMP signaling, primary screen, cell-based, TR-FRET, antagonist arm of biased-ligand search. MC4R-expressing cells, MTII-stimulated cAMP, LANCE TR-FRET. Melanocortin receptor 4 (Homo sapiens), P32245. 360,000 compounds, 0.48% hits. inhibition, % at 6.5 µM;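 active = inhibition above its plate's cutoff, the mean of tested wells on that plate plus 3 SD, cut at about 29% in these data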;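 also: 0% = Melanotan II alone and 100% = Melanotan II plus saturating MCL0020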
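System: U2OS cells stably expressing human melanocortin 4 receptor (MC4R). Reagent: Melanotan II challenge after compound preincubation. Doses: 6.5 µM. Times: 30-min compound, 1-h challenge, 1-h detection, room temperature. Measured by: TR-FRET with Eu-cAMP and labeled anti-cAMP, 671 nm. Replicates: singlicate.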
MC4R barr conf = MC4R beta-arrestin agonists, retest, confirmation, cell-based, luminescence, U2OS; U2OS MC4R beta-arrestin recruitment; scaled DMSO 0%, Melanotan II 100%; shares compounds with MC4R ag barr; activation, % at 8.9 µM; AID 602192, 2012; 2,400 compounds, 31% hits;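 active = mean activation across replicates above the hit cutoff set in the earlier primary screen, cut at about 8% in these data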
MOR-DOR barr ag = agonists of MOR-DOR heterodimerization, counter-screen for MC4R biased agonist project, cell-based, luminescence | shares compounds with MC4R ag barr | 2,400 compounds, 5.8% hits | U2OS PathHunter beta-arrestin, beta-gal luminescence; percent of deltorphin B response, DMSO zero | AID 602194, 2012 | activation, % at 9.2 µM;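 active = mean activation across replicates exceeds the hit threshold derived in the earlier primary screen, cut at about 18% in these data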;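 also: 100% = deltorphin B at 0.9 µM final and 0% = DMSO alone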
Target sequence (P35372 whole entry, looked up): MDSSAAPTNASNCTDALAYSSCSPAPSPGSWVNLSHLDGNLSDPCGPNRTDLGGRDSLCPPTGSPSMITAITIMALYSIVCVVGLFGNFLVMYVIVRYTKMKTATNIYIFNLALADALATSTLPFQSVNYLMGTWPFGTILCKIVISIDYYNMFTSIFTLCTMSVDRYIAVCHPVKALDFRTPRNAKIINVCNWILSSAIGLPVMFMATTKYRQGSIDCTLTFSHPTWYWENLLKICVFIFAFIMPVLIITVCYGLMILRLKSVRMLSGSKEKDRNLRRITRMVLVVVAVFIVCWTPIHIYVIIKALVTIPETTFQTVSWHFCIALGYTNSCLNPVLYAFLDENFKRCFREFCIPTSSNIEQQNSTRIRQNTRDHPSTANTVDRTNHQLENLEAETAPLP
Target sequence (P41143 whole entry, looked up): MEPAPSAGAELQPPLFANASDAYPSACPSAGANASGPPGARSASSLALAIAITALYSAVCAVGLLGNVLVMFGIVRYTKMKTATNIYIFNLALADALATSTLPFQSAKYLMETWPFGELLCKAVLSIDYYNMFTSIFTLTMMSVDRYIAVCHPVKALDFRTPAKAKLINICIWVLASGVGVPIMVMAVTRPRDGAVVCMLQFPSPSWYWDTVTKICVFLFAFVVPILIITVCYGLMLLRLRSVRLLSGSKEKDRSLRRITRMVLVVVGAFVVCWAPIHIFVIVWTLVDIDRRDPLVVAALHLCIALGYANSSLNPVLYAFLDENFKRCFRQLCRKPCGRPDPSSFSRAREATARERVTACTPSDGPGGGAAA
* = called active by the depositor; x = no result given.

SMILES	NR2E3 ag-1	NR1D1 modulator	MC4R ag barr	PG9 Ab binder	NR2E3 ag-2	MC4R antag cAMP	MC4R barr conf	MOR-DOR barr ag
COc1ccc(NC(=O)c2c(-c3ccccc3)noc2C)c(OC)c1	5.2	-0.2	1.7	-1.9	-0.3	2.3	x	x
CCC(=O)NC(Nc1sc2c(c1C(=O)OC)CCCC2)(C(F)(F)F)C(F)(F)F	-0.1	-0.9	14.6*	-2.1	-4.3	8.9	-1.4	5.1
CCN(CC)c1ccc2c(O)cc(=O)oc2c1	1.9	0.7	-1.2	-2.0	-14.4	4.4	x	x
O=C1N[C@@H](Cc2cn(S(=O)(=O)c3ccc([N+](=O)[O-])cc3)c3ccccc23)C(=O)N[C@H]1Cc1ccccc1	4.8	-1.4	-1.2	0.8	4.5	6.7	x	x
O=C(NC(=S)Nc1ccc2oc(=O)ccc2c1)c1cccc(Cl)c1	-0.8	-2.4	19.5*	-1.4	-7.9	-3.8	3.6	4.6
Cc1cccc(C)c1NC(=O)CSc1nc(COc2ccccc2)nc2ccccc12	3.0	6.8	6.7	1.4	-11.2	11.3	x	x
Cc1ccc(OCc2nnc(SCC(=O)Nc3sc(C)c(C)c3C#N)n2C)cc1	-3.1	10.2	17.5*	0.2	-11.4	-1.1	2.5	4.7
Cc1cccc(OCC(=O)Oc2ccc(Cl)cc2)c1	0.5	-7.1	1.7	0.0	1.2	12.4	x	x
Cc1cc(NC(=O)CCSc2nc(-c3ccco3)cc(C(F)(F)F)n2)no1	3.9	-6.8	9.9*	0.1	-16.6	7.5	2.9	6.0
N#Cc1ccc(-c2ccc(F)cc2)nc1Oc1ccccc1	-0.7	-1.3	7.0	0.4	12.7	-1.9	x	x
CCn1c(SCC(=O)N2CCCC(C)C2)nc2c1c(=O)n(C)c(=O)n2C (centres undefined)	2.5	0.2	-0.5	-1.0	18.2	6.2	x	x
OC(CNCc1ccccc1)COc1ccccc1 (centres undefined)	3.8	-1.0	2.3	0.2	8.2	16.1	x	x
Cc1cc(C)cc(NC(=O)Cc2ccc(-n3cccc3)cc2)c1	0.5	-2.8	9.7*	-1.8	17.2	8.8	2.5	4.1
Cn1ncc(Cl)c1C(=O)Nc1ccc2c(c1)CCC2	1.8	-2.7	-1.0	-1.0	-79.8	-2.4	x	x
O=C(NCc1ccc2c(c1)OCO2)Nc1ccc2ccccc2c1	2.2	-2.0	10.9*	-0.7	-51.2	-4.3	-0.4	5.3
C=CCOc1ccc(/C=C/C(=O)OCC(=O)NCc2cccc(OC)c2)cc1	3.4	-1.8	28.2*	-0.3	-6.2	3.2	1.9	5.5
CCOC(=O)C1=C(COC(=O)/C=C/c2cccc(Br)c2)NC(=O)NC1C (centres undefined)	-1.4	-4.3	1.8	-1.2	0.0	2.7	x	x
Cc1ccc(NC(=S)N/N=C/c2ccc(Cl)c([N+](=O)[O-])c2)cc1	-0.7	-0.6	20.8*	-2.3	-15.2	28.0	4.7	2.5
C#CCn1c(=NC(=O)c2cc(-c3cccs3)nc3ccccc23)sc2cc(S(N)(=O)=O)ccc21	-2.0	4.4	20.1*	-1.2	6.8	4.8	10.3*	5.5
N#Cc1c2ccc(OCC(=O)NCc3ccco3)cc2n2ccccc12	-2.7	-2.5	14.5*	-2.8	-31.7	12.1	3.0	5.4
COc1ccc2oc(C(=O)Nc3ccc(C)cn3)c(C)c2c1	-0.2	-0.6	12.7*	4.1	-110.5	-4.4	5.5	5.4
Cc1cccc(NC(=O)CSc2nc(COc3ccccc3)nc3ccccc23)c1C	3.7	6.7	20.4*	-0.7	-6.3	6.9	2.8	4.0
CC(=O)C(c1ccccc1)C(c1ccccc1)C(C)[N+](=O)[O-] (centres undefined)	4.2	-4.9	21.1*	1.1	-14.5	15.0	-2.1	3.9
C=CCN1CCN(Cc2cnc(Cl)s2)CC1	5.9	9.2	0.7	0.0	3.0	3.5	x	x
CCCCC(=O)OCC(=O)N1N=C(c2c[nH]c3ccccc23)C(O)C1c1ccc(OC)cc1 (centres undefined)	-1.2	4.6	14.8*	-0.9	-32.8	11.7	8.3*	4.7
SMILES	NR2E3 ag-1	NR1D1 modulator	MC4R ag barr	PG9 Ab binder	NR2E3 ag-2	MC4R antag cAMP	MC4R barr conf	MOR-DOR barr ag
O=C(COC(=O)CN1C(=O)C2CCCCC2C1=O)Nc1ccc(S(=O)(=O)N2CCOCC2)cc1 (centres undefined)	3.2	-1.4	-2.2	-1.2	-30.1	2.3	x	x
Cc1csc2nc(O)c(C(=O)NCCC3=CCCCC3)c(=O)n12	-5.4	-3.9	14.3*	-2.4	-7.9	-3.8	-0.9	2.9
O=C(NCc1csc2ccccc12)Nc1cc(Cl)cc(Cl)c1	-2.2	0.0	16.1*	-1.8	-3.7	13.9	-0.9	3.9
Cc1cc(=O)oc2cc(OCCCC[n+]3ccccc3)ccc12	-0.3	4.7	-1.9	0.2	-17.9	-2.2	x	x
CCC12CCCN3CCC4(C(=C(C(=O)OC)C1)Nc1ccccc14)C32 (centres undefined)	x	-4.0	10.4*	-1.9	2.4	-9.2	6.3	11.3
CCCN1C(=O)CSC1=Nc1ccccc1	4.8	-2.2	-0.7	-2.3	-4.7	2.5	x	x
CN1CCN(C2=CC3=CC(=C(C#N)C#N)CCC3CC2)CC1 (centres undefined)	x	x	14.7*	x	-14.3	-24.3	13.8*	7.5
Cc1cccc(Nc2ncnc3onc(-c4cccc(Cl)c4)c23)c1	-0.7	-3.0	11.2*	2.2	5.2	6.0	-0.3	5.6
Fc1ccc(NC(=S)N/N=C/c2ccc(F)c(F)c2)cc1	2.0	3.5	0.5	1.1	-77.1	3.6	x	x
Cc1ccc(-c2csc3nc[nH]c(=S)c23)cc1	3.1	6.0	-2.7	-0.6	25.4	13.3	x	x
COc1cccc(-c2cnc3c(NC(C)=O)cc(-c4ccsc4)cn23)c1	x	-3.4	37.3*	-0.2	-14.3	24.9	41.6*	3.3
COc1ccc(CCNC(=O)CSc2cn(Cc3ccccc3)c3ccccc23)cc1OC	2.6	2.1	12.6*	-1.5	-25.1	-11.6	5.9	3.6
Cc1ccc(NC(=O)c2nc[nH]c2C(=O)Nc2ccccc2F)cc1	x	0.2	16.2*	-0.9	5.4	-0.2	-1.0	2.0

High-throughput results from PubChem.
